According to ChEMBL document CHEMBL4513216, “Probing the Open Global Health Chemical Diversity Library for Multistage-Active Starting Points for Next-Generation Antimalarials” (ACS Infect Dis, 2020):

Experiment: Toxicity liver stage against HepG2, at 10uM
Assay type: cell-based
Set-up: test concentration 10 uM, cell line HepG2-A16-CD81EGFP
Details: human, HepG2-A16-CD81EGFP cells; read-out: INHIBITION
Outline: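 Uninfected HepG2-A16-CD81EGFP cells, 3 × 10^3 per well, 1536-well, plated on prespotted compound at 10 μM final, parasite-free screening media added to match infected plates; puromycin 10 μM positive, DMSO 0.5% negative; run in parallel with 48 h PbLuc assay at 37 °C, 5% CO2; viability by CellTiter-Glo luminescence, normalized to controls.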

Compound	cytotoxicity at 10 µM [%]
CCn1ccnc1CN(C)Cc1nc(CCC(C)C)no1	2.89
CCc1nc(-c2ccc(NC(=O)N3CCC4(CC3)OCCO4)cc2)no1	7.27
COc1cnc(CSc2nnc(C)s2)cc1OCC(=O)NC(C)(C)C	9.82
CO[C@H]1CN(C)S(=O)(=O)[C@@]12CCN(Cc1ccccc1)C2	1.79
CC(=O)c1cc2c(=O)[nH]c(=O)n(C)c2nc1C	-2.89
COCCNc1nc(N2CCOCC2)nc2nccnc12	4.09
CC(C)C[C@H](NC(=O)Cn1ccc2c(Cl)cccc21)C(=O)O	5.19
Cc1cc(-c2nn3c(C(C)C)nnc3s2)on1	0.9
CC1CCN(C(=O)c2cn(-c3cc(N4CCSCC4)ncn3)cn2)CC1	-3.75
O=S(=O)(NCCC(O)c1cccs1)c1ccccc1 (stereo unspecified)	-3.82
CS(=O)(=O)N1CCCc2sc(C(=O)NC3CC3)nc21	-143
Cn1ncc2c1NC(=O)CC2c1ccccc1Br (stereo unspecified)	49
CC1=Nc2c(c(O)nn2C(C)C)C(c2cccnc2)S1 (stereo unspecified)	2.93
CNC(=O)CS(=O)(=O)C1CCN(S(=O)(=O)c2c(F)cccc2F)CC1	-22
CCn1nc(C)c2nc(C(C)C)nc(NCC(C)O)c21 (stereo unspecified)	8.02
CCS(=O)(=O)Nc1cnn(Cc2cccc(C)c2)c1	0.724
Oc1ccccc1-c1n[nH]c(C2CCCO2)n1 (stereo unspecified)	-5.22
CCC(=O)Nc1nnc(CCOc2cccc(OC)c2)s1	5.73
O=C(N[C@@H]1CN(Cc2c[nH]nc2-c2ccccc2)C[C@H]1O)c1cc[nH]n1	2.8
Cc1cnc(CCNC(=O)C2CN(C(=O)Cc3ccc(F)cc3)C2)s1	0.82
CN1C(=O)CO[C@H]2CN(C(=O)c3ccc4c(c3)CCCC4)C[C@@H]21	5.45
O=C(O)c1cncc(Cc2ccc(F)cc2)c1	2.39
CN(Cc1ccccn1)C(=O)Nc1cc(C(F)(F)F)c[nH]c1=O	8.36

Compound	cytotoxicity at 10 µM [%]
Cc1cc(F)ccc1S(=O)(=O)NCc1[nH]ncc1Br	15.1
CC(C)(C)n1cc(CNC2CCN(C(=O)c3ccncc3)CC2)cn1	-6.72
CN(CCc1ccncc1)C(=O)c1sccc1OC(F)F	-9.32
CCC(=O)NCC(=O)NC(C)c1sc(-c2ccccc2F)nc1C (stereo unspecified)	9.65
CC1CN(C(=O)NCc2cnn(-c3ccc(F)cc3F)c2)CCO1 (stereo unspecified)	2.18
O=C(NCc1cccc(N2CC=CC2)c1)NCC(F)(F)F	8.89
CCc1ccc(C2COCCN2C(=O)Nc2cccc(C(C)=O)c2)o1 (stereo unspecified)	-7.13
CS(=O)(=O)NCC1CCCN(c2ccc(C#N)cn2)C1 (stereo unspecified)	-11.1
CN1CCN(C(=O)C2CCCc3[nH]ncc32)CC1 (stereo unspecified)	0.247
Cc1n[nH]c(C)c1NC(=O)CN1CCc2c(nc(C(C)C)n2C)C1	-5.68
COc1ccc(C(=O)NS(=O)(=O)c2cncc(Br)c2)cc1	-1.91
COCCNC(=O)NC(C)COc1ccc(F)cc1F (stereo unspecified)	4.14
Cc1ccc(NC(=O)CNc2cccc(C(N)=O)c2C)c(C)c1	17.6
Cn1ccnc1CN(Cc1cccnc1)CC1CCCO1 (stereo unspecified)	15.2
N#Cc1cccc(S(=O)(=O)CCN2CCOC2=O)c1	-2.32
O=C1CC(CNc2cncc(Br)c2)c2ccccc2N1 (stereo unspecified)	-5.19
N#Cc1cccnc1NCCC1CCN(CC(F)(F)F)CC1	11
Cn1cnn(CC(=O)NCc2ccccc2F)c1=O	2.4
O=C(Cc1ccc(-n2cnnn2)cc1)Nc1nncs1	5.47
COc1cc(C(C)=O)ccc1SCC(=O)Nc1ccc(C)cn1	4.43
CCN(Cc1ccoc1)C(=O)c1ccc(C)c(S(N)(=O)=O)c1	-4.63
CNS(=O)(=O)CC(=O)N(Cc1ccsc1)c1ccccc1	-2.4
C[S+]([O-])CCNCc1ccc(OCc2cscn2)cc1 (stereo unspecified)	-138

Compound	cytotoxicity at 10 µM [%]
Cc1ccc(-n2ccnc2)c(C(=O)NCCOCC2CCCO2)c1 (stereo unspecified)	-139
Cc1cnn(CC2CCCN2c2ncnc3c2CCC3)c1 (stereo unspecified)	7.84
CC(NC(=O)CCc1cccc(OC2CCCC2)c1)c1nncn1C (stereo unspecified)	7.2
CCOc1ccc(CN(C)C(C)C(=O)Nc2cc(C)no2)cc1 (stereo unspecified)	10.6
Cc1ncccc1C(=O)Nc1cccc(OCC(F)F)n1	-7.79
O=C(CCc1nc(C2CC2)no1)c1ccc(F)c(F)c1	0.923
CCN(CC1CCOC1)C(=O)c1ccn(-c2ccc(OC)cc2)n1 (stereo unspecified)	-4.19
COc1cccc(-c2n[nH]cc2CNCC2CCS(=O)(=O)C2)c1 (stereo unspecified)	-3.54
Cc1cc(CN2CCCC(NS(C)(=O)=O)C2)ccc1-n1cncn1 (stereo unspecified)	3.78
O=C(NCc1ccnc(O)c1)NCC1CCCC1	3.57
CCN(Cc1ccc(Cl)s1)S(=O)(=O)CCOC	12.1
CSCCCNC(=O)Nc1cccc(-c2nccn2C)c1	-6.25
Cc1ccc(S(=O)(=O)Nc2ccc(-n3cccc3C(=O)O)c(C)c2)s1	6.15
COc1cccc2c1OCC(NC(=O)NC1CCN(C3CC3)CC1)C2 (stereo unspecified)	-10.7
Cc1nc2c(c(N3CC=CC3)n1)CCN(c1ncccc1C(N)=O)CC2	-10.2
CCCc1nnc(C(=O)N(C)Cc2ccc(OC)cc2)o1	2.64
CCC(CO)N(Cc1ccco1)C(=O)c1ccc(F)cc1Cl (stereo unspecified)	-0.247
CN1CCN2CCN(C(=O)c3cnn4cc(CCO)cnc34)CC2C1 (stereo unspecified)	7.04
CCN1CC(C(=O)NCCc2csc(-c3ccncc3)n2)CC1=O (stereo unspecified)	-5.64
Cc1n[nH]c(CN2CCN(C(=O)C3CCC3)[C@@H]3CS(=O)(=O)C[C@@H]32)n1	-10.8
COCC1(C(=O)N2CCC(c3nccn3CC3CC3)CC2)CCC1	4.5
CC(C)(C)C1CCC(NCCN2CCOCC2)CC1 (stereo unspecified)	0.741
c1ccc(-c2nc3c(c(NCCn4ccnn4)n2)CCNCC3)nc1	-51.1

Compound	cytotoxicity at 10 µM [%]
Cc1ncsc1CCN(C)C(=O)CN1CC2(CCCC2)CC1=O	2.19
Cc1cc(NCc2cc3n(n2)CCCN(C(=O)C2CCC2)C3)ncn1	-136
CN1C[C@@H](n2cnc(-c3ccccc3)c2-c2ncc[nH]2)C[C@H]1C(=O)O	-4.75
Cn1c(CN2CCCCC2)nnc1C1CCCN(c2ccncc2F)C1 (stereo unspecified)	-0.37
Cc1ccc(N(CC(=O)NCc2nnc3n2CCC3)S(C)(=O)=O)cc1	-4.66
COc1nccnc1-c1cc(NC2CCNCC2)nc2[nH]ccc12	-10.7
C[C@@H]1CN(c2nc3c(cc2C(N)=O)CCC3)CC[C@@]1(O)C1CCC1	0.186
Cc1cc(C(=O)N2CCCC(c3nccn3C)C2)cc(S(N)(=O)=O)c1C (stereo unspecified)	5.5
Cc1cnccc1-n1nc(C(C)C)nc1CCc1cnccn1	1.92
Cc1nc(N2C[C@H]3CC[C@@H](C2)N3)nc2cc(S(C)(=O)=O)ccc12	-7.71
O=C(c1ccc[nH]1)N1CCC(c2nccn2Cc2ccncc2)CC1	-16.8
COC(=O)C1CCN(C(=O)c2ccc(N(C)S(C)(=O)=O)c(C)c2)CC1	-1.18
CN(Cc1cnn(C)c1)C(=O)NCCc1ccc2c(c1)OCCO2	-15.4
O=C(c1ccc(Cn2ccccc2=O)o1)N1CCC2(CC1)OCCO2	-12.8
O=C(NCCNc1ncccn1)C1CCN(C(=O)c2ccoc2)CC1	-12.6
CC(c1nc(C2CC2)no1)N1CCN(CCCN2CCCC2=O)CC1 (stereo unspecified)	-13.4
CCc1nc(C2CCCN2CC(=O)NCCOc2ccccc2)no1 (stereo unspecified)	-16.4
Cn1cc(C(=O)N2CCN(Cc3ccsc3)CC2)cn1	-10
c1ncn(CC2CN(Cc3nc(-c4ccsc4)no3)CCO2)n1 (stereo unspecified)	-4.72
Cc1nc(C2CCCN(C(=O)c3ccc(Cl)cn3)C2)no1 (stereo unspecified)	-10.4
CCc1nc(CN2CCN(C(=O)N3CCCCC3)CC2)cs1	-16
Cc1csc(C2CCCN(C(=O)c3c(C)nn4cccnc34)C2)n1 (stereo unspecified)	-10.4
CC(Cn1cccn1)NCc1csc(COc2ccccc2)n1 (stereo unspecified)	-8.51

Compound	cytotoxicity at 10 µM [%]
COc1ccc(Cl)cc1C(=O)N1CCCC(c2cc(C)[nH]n2)C1 (stereo unspecified)	-10.1
CNC(=O)c1ccc(CNC(=O)NCCN(C)C2CCCC2)cc1	-7.66
Cc1cc(C)cc(OCCC(=O)N2CCCC(n3cncn3)C2)c1 (stereo unspecified)	-3.76
Cc1n[nH]c(C)c1C1COCCN1C(=O)c1cc(Cl)c[nH]1 (stereo unspecified)	-4.12
O=C1C(NCc2nnc3n2CCCC3)CCCN1c1cccc(F)c1 (stereo unspecified)	-9.68
COc1cc(C)nc(N2CCN(C(=O)CN(C)C3CC3)CC2)n1	-4.43
CCc1nc(C2CCCN2C(=O)c2nccnc2N)no1 (stereo unspecified)	-18.7
CCN1CCN(C(=O)c2cc(C(=O)OC)nn2-c2ccccc2)CC1	-13.4
CCc1nc(CN(C(C)=O)C2CCN(CCc3cnn(C)c3)C2)no1 (stereo unspecified)	-6.38
CC(=O)NC1CCCN(C(=O)c2ccc(Br)cc2O)C1 (stereo unspecified)	-10.4
O=C1[C@H]2CN(C3CCOCC3)C[C@H]2CN1Cc1ccncc1	-124
Cc1cc(O)nc(C2CCCNC2)n1 (stereo unspecified)	-9.14
O=C([C@@H]1COC[C@H]2CN(C3CCOCC3)C[C@H]21)N1CCCCO1	-6.28
CCOCC1CN(Cc2cccs2)Cc2nn(C)cc21 (stereo unspecified)	-75.2
CC(C)N1CCO[C@H]2CN(C(=O)c3ccccn3)C[C@H]21	-67.6
O=C(c1ccsc1)N1CCO[C@@H]2CN(Cc3cccs3)C[C@@H]2C1	-133
CC(C)(C)c1ccc(CN2C[C@H]3CC(O)C[C@H]3C2)c(OCC(N)=O)c1 (stereo partly specified)	2.71
COc1ccc(-n2cc3[nH][nH]c(=O)n3c2=O)cc1	10.3
CC(C)(C)c1cc(CN2C[C@@H]3CC[C@H]2CN(Cc2ccccn2)C3)n[nH]1	-0.123
